Results taken from ChEMBL document CHEMBL2321722 (J Med Chem, 2013).

Columns and labels:
[1] = Dissociation constant, pKa of the compound at basic pH by pressure-assisted capillary electrophoresis; type: physicochemical
Outline: (§1)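 Ionization constants from a high-throughput screen using pressure-assisted capillary electrophoresis with mass spectrometry detection; stated accuracy ±0.2 pKa units.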

[2] = Dissociation constant, pKa of the compound at acidic pH by pressure-assisted capillary electrophoresis; type: physicochemical; outline: as §1
Plasminogen [3] = biological target: T1, Plasminogen (Homo sapiens, UniProt P00747); test: Inhibition of human Glu-plasminogen/fibrinogen interaction in HEPES buffer assessed as inhibition of lysis of thrombin-induced clot preincubated for 15 mins prior to thrombin addition measured for 15 hrs by clot-lysis buffer assay
Plasminogen [4] = biological target: T1, Plasminogen; test: Inhibition of plasminogen/fibrinogen interaction in pooled citreated human platelet-poor plasma assessed as inhibition of lysis of CaCl2/t-PA-induced clot by microtiter plate analysis; type: cell-free
[5] = Apparent permeability from apical to basolateral side in human Caco2 cells at pH 6.5 by LC/MS analysis; type: ADME, cell-based; conditions: Caco-2, pH 6.5
[6] = Lipophilicity, log D of the compound; type: physicochemical; conditions: octanol/water

T1 sequence (P00747 97-580 limits assumed): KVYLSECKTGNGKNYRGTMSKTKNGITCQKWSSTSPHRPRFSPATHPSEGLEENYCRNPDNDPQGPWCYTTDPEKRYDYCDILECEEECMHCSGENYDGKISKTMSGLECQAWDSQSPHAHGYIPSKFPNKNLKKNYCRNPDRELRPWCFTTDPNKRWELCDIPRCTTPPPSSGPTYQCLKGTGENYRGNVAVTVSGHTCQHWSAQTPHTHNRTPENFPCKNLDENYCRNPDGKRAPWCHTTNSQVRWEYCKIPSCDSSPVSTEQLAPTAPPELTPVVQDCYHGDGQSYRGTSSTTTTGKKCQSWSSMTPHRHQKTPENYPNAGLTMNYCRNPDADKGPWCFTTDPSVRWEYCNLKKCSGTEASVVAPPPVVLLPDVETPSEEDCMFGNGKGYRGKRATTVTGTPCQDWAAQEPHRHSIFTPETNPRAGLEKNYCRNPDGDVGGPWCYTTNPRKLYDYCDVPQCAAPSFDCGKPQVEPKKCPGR
T1 sequence (P00747 581-810 limits assumed): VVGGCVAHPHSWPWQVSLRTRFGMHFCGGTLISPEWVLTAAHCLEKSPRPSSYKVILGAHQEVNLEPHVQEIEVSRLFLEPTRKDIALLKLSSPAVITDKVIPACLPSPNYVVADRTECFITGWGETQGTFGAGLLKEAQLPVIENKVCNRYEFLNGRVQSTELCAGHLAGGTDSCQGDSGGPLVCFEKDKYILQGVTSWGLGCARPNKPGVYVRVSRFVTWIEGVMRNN

| Papp A→B [5] [×10⁻⁶ cm/s] | SMILES | pKa [1] | pKa [2] | IC50 (Plasminogen [3]) [µM] | IC50 (Plasminogen [4]) [µM] | logD [6] |
| --- | --- | --- | --- | --- | --- | --- |
| – | C1CC(c2nnn[nH]2)CCN1 | 10.7 | 4.3 | > 100 | > 100 | – |
| 7.83 | NC[C@H]1CC[C@H](C(=O)O)CC1 [TRANEXAMIC ACID] | 9.7 | 4.1 | – | – | – |
| – | Oc1cc(C2CCNCC2)on1 | 10.5 | 4 | – | – | < 0 |
